zfTRPN1 agonist: zebrafish TRPN1 (NompC) channel agonism | HEK293 zebrafish TRPN1-YFP, Fluo-8 calcium fluorescence; 100% = response to 87 µM carbachol | activation, % at 3 µM | 220,000 tested, 0.18% active | AID 1424;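 active = activation above its plate's cutoff, the mean activation of test wells on that plate plus 3 SD, cut at about 19% in these data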;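 note: 0% = DMSO alone and 100% = 87 µM carbachol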
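System: zebrafish TRPN1-YFP in HEK293 cells / Dosing: 3 µM single point / Timing: dye loading 1 h at 37 °C, then 30 min room temperature / Signal: Fluo-8 calcium fluorescence, excitation 470-495 nm, emission 515-575 nm / Read-out basis: percent activation from peak over basal fluorescence ratio, control-normalized / Control set: high carbachol 87 µM, low DMSO alone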
OXTR potentiate: potentiators of human oxytocin receptor | 320,000 tested, 0.061% active | activation, % at 3 µM | CHO-OTR cells, Fluo-8 calcium fluorescence, potentiator mode; 0% = oxytocin EC15, 100% = EC100 | AID 2445 | P30559;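 active = activation above that plate's cutoff, the mean activation of tested compounds plus 3 SD, cut at about 6.6% in these data, passing the limit was not always enough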;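 note: 100% uses oxytocin at 75 nM as the full agonist control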
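Material: CHO-OTR cells, human receptor; compound dosing: single dose, 3.0 µM nominal final compound concentration; schedule: 6 min compound pre-incubation at room temperature, 100 s kinetic read; measured by: kinetic Fluo-8 calcium fluorescence; read-out basis: % activation vs EC15 and EC100 oxytocin; controls: EC15 oxytocin alone as 0%, 75 nM oxytocin as 100%; replicates: singlicate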
V1R ag counter: V1a receptor agonism, counter-screen for OXTR agonists | P37288 | CHO-V1R cells, Fluo-8 calcium fluorescence, agonist mode; 0% DMSO, 100% 3 nM vasopressin | activation, % at 3 µM | 320,000 tested, 0.25% active | AID 2797;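 active = activation above the mean activation of all tested compounds plus 3 SD, per screening run, cut at about 20% in these data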;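 note: signal is peak over basal fluorescence ratio across a 100 second FLIPR read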
Target sequence (P37288 whole entry, looked up): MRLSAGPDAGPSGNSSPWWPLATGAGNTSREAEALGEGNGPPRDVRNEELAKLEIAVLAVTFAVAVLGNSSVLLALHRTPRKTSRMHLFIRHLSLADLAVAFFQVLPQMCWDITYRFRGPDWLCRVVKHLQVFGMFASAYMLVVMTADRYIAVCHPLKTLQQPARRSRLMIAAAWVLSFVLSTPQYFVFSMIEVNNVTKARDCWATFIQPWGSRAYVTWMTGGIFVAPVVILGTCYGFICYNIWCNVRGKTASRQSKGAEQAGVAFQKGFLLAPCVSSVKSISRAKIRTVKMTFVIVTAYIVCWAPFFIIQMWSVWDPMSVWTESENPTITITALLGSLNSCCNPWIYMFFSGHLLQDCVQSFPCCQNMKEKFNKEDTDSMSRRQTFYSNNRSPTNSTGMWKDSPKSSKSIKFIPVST
TRPML3 ag: human mucolipin-3 channel agonism; Q8TDD5; HEK293 TRPML3-YFP, Fluo-8 calcium fluorescence; 100% = the carbachol control signal; activation, % at 3 µM; 220,000 tested, 0.29% active; AID 1448;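 active = activation above its plate's cutoff, the mean activation of the plate's test wells plus 3 SD, cut at about 12% in these data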;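 note: 0% = DMSO only wells and 100% = carbachol wells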
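Test system – HEK293 line with stable expression of human TRPML3-YFP channel · Control set – carbachol 87 µM final as high control (100%), DMSO as low control (0%) · Signal – Fluo-8 calcium dye fluorescence, ex 470-495, em 515-575 nm · Incubation – 1-h 37 °C dye load, 5-s basal, 120-s post-compound reads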
OXTR agonist: agonists of human oxytocin receptor. CHO-OTR cells, Fluo-8 calcium fluorescence; normalized: DMSO 0%, oxytocin 100%. P30559. 320,000 tested, 0.32% active. activation, % at 3 µM;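 active = activation above the mean of all tested compounds plus 3 SD, cutoff set per screening run, cut at about 20% in these data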;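 note: peak over basal fluorescence ratio from a 100 s FLIPR kinetic read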
The depositor's hits bear a star; . = not tested or not shown. Most compounds without a hit are left out; they make up all but 0.55% or so of the library.

SMILES	zfTRPN1 agonist	OXTR potentiate	V1R ag counter	TRPML3 ag	OXTR agonist
NC(=O)c1ccc[n+]([C@H]2O[C@@H](COP(=O)([O-])OP(=O)(O)OC[C@H]3O[C@@H](n4cnc5c(N)ncnc54)[C@H](O)[C@@H]3O)[C@H](O)[C@@H]2O)c1	.	-22.4	69.3*	.	50.7*
COc1ccc(C2NCCc3c2[nH]c2ccccc32)cc1CN1CCc2cc(OC)c(OC)cc2C1C (stereo not given)	11.4	.	.	5.3	.
Cc1ccc(O)c(C(=O)c2cc(C#N)c(=O)n(-c3nccs3)c2)c1	45.0*	-14.7	53.9*	18.6*	66.3*
CCc1ccc(OCCNc2cc(N3CCNC(C)C3)ccc2[N+](=O)[O-])cc1 (stereo not given)	.	-6.7	11.0	.	18.4
CC1Cc2c([nH]c3ccccc23)C(=O)N1 (stereo not given)	.	-8.8	0.8	.	-1.2
CCOc1ccccc1N(CC(=O)N1CCOCC1)S(=O)(=O)c1ccccc1	6.2	0.1	0.7	182.0*	-0.3
COc1ccccc1CC(=O)Nc1ccc([N+](=O)[O-])cc1O	20.9*	-15.6	10.3	5.7	14.9
COc1cccc2c1C(=O)c1c(O)c3c(c(O)c1C2=O)C[C@@](O)(C(C)=O)C[C@@H]3O[C@H]1C[C@H](N)[C@H](O)[C@H](C)O1	12.7	.	.	8.2	.
CN1/C(=C/C=C(C#N)C#N)C(C)(C)c2ccccc21	0.8	-5.5	-0.9	1.0	-3.0
CCN(CC(=O)Nc1c(F)cccc1F)C(=O)CCSc1ccc(F)cc1	.	-5.5	0.7	.	-0.2
Cn1nnc2cc(NC(=O)Nc3cccc(C(F)(F)F)c3)ccc21	.	-10.1	0.8	.	0.6
N=c1n(Cc2ccc(Cl)cc2)c2ccccc2n1CC(O)COc1ccccc1 (stereo not given)	2.2	-13.8	25.4*	1.2	37.0*
COc1ccc(NC(=O)Cn2c3ccc(OC)cc3c3nc4n(c(=O)c32)CCS4)cc1	.	-2.3	0.8	.	0.2
COCCNCC(=O)Nc1ccccc1Sc1ccccc1	-0.5	2.8	1.2	0.1	-0.8
CCOc1ccc(NS(=O)(=O)c2ccc(C(=O)NCC(c3ccco3)N(C)C)cc2)cc1 (stereo not given)	.	-16.8	22.6*	.	26.1*
Clc1ccc2nc(COc3ccccc3)[nH]c2c1	.	-4.2	0.6	.	-2.8
Cc1ccc(Cn2nnc(C(=O)Nc3cc(C)ccc3C)c2N)cc1	5.3	-8.8	23.5*	3.9	20.4*
COCc1nnc(SCC(=O)NCc2ccccc2)n1-c1ccccc1	24.8*	-3.4	1.6	-0.6	0.3
O=C(NC(Nc1nc2ccc([N+](=O)[O-])cc2s1)(C(F)(F)F)C(F)(F)F)c1ccccc1Cl	22.8*	-10.5	4.7	23.4*	2.1
C[C@H](CO)N1C[C@H](C)[C@@H](CN(C)C(=O)NC2CCCCC2)Oc2c(NS(=O)(=O)c3cn(C)cn3)cccc2C1=O	.	-2.1	1.2	.	2.5
COc1ccc2cc(C(=O)N/N=C/c3sc4ccccc4c3O)ccc2c1	13.9	-12.9	34.8*	8.8	36.4*
O=C(COC(=O)Cn1[nH]c(=O)c2ccccc2c1=O)NNC(=O)c1ccccc1	.	-1.0	0.4	.	1.1
Cc1ccc(C)c(N(CC(=O)NCc2ccco2)C(=O)CCC(=O)Nc2nccs2)c1	.	-6.7	0.6	.	1.7
CCCCCCCCCCCCCCCCn1cc[n+](C)c1	1.5	-20.0	34.9*	0.5	25.1*
CC(=O)n1cc(N(C(=O)CCl)c2ccc([N+](=O)[O-])cc2)c2ccccc21	3.8	-4.2	5.1	2.1	9.9
CCC(C)(C(=O)NC1CCCCC1)N(C(=O)Cc1cccs1)c1ccccc1 (stereo not given)	-1.3	-12.2	18.4	-1.1	22.9*
CCOC(=O)Cn1c(=O)oc2cc(S(=O)(=O)Nc3ccc(F)cc3)ccc21	19.1*	-10.4	33.0*	6.7	36.0*
Nc1nc(C2CC2)c(Sc2sc(N)nc2C2CC2)s1	1.2	-22.4	25.1*	1.1	24.6*
O=C(N/N=C/c1ccc(O)cc1)c1ccc(COc2cc(Cl)ccc2Cl)o1	23.6*	-23.1	33.2*	10.5	32.7*
COc1ccc(N/N=C(\C#N)C(=N)SCc2ccccc2)cc1	19.2*	.	.	15.3*	.
